Source: ChEMBL document CHEMBL4411287, “Discovery and optimization of a series of 3-substituted indazole derivatives as multi-target kinase inhibitors for the treatment of lung squamous cell carcinoma” (Eur J Med Chem, 2019)
Converted amounts (≈) assume the structure as drawn.

Columns and labels:
KG-1 = experiment: Antiproliferative activity against human KG1 cells after 72 hrs by CCK8 assay; settings: KG-1, 72 h
[1] = Cmax in ICR(CD-1) mouse at 10 mg/kg, po administered via gavage by triple quadrupole mass spectrometric analysis; format: ADME, organism-based; parameters: dose 10 mg/kg, route oral; settings: in vivo
Method in brief: (§1)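 Oral gavage at 1 mg/mL in 1% Tween80/water to male ICR mice (18-22 g, n=3). Plasma sampled at 0.25, 0.5, 1, 2, 4, 8 and 24 h, protein precipitated with methanol:acetonitrile (1:1) containing internal standard, and quantified by UPLC-triple quadrupole MS. AUC and MRT were taken from per-animal time-concentration curves. Cmax is the maximum plasma level and Tmax the time to reach it.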

[2] = AUC (0 to t) in ICR(CD-1) mouse at 10 mg/kg, po administered via gavage by triple quadrupole mass spectrometric analysis; format: ADME, organism-based; settings: in vivo; method in brief: as §1
[3] = Solubility of compound; format: physicochemical
[4] = Efflux ratio of permeability in human Caco2 cells at 5 uM after 120 mins by LC-MS/MS analysis; format: ADME, cell-based; settings: Caco-2
Method in brief: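 Caco-2 (C2BBe1) monolayers grown to confluence on collagen-coated transwell polycarbonate membranes. Compound at 5 μM added apically or basolaterally in HBSS with 10 mM HEPES at pH 7.4 and 6.8. Duplicate samples taken at 120 min and analysed by LC-MS/MS. Efflux ratio = Papp(B→A)/Papp(A→B).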

[5] = target: Hepatocyte growth factor receptor (Homo sapiens) (UniProt P08581); experiment: Inhibition of c-Met (unknown origin) at 1000 nM relative to control
Method in brief: (§2)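 ELISA with purified recombinant kinase on plates precoated with poly(Glu,Tyr) 4:1 at 20 µg/mL. ATP 10 µM in HEPES pH 7.4 buffer with MgCl2, MnCl2, Na3VO4 and DTT. Run 60 min at 37 °C. Detected with anti-phosphotyrosine PY99, HRP secondary antibody and o-phenylenediamine, read at 490 nm. Inhibition % = [1 − A490/A490 control]×100. 1% DMSO as negative control.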

[6] = target: Mitogen-activated protein kinase 3 (Homo sapiens) (UniProt P27361); experiment: Inhibition of ERK1 (unknown origin) at 1000 nM relative to control
[7] = target: ALK tyrosine kinase receptor (Homo sapiens) (UniProt Q9UM73); experiment: Inhibition of ALK (unknown origin) at 100 nM relative to control
[8] = target: Hepatocyte growth factor receptor (Homo sapiens) (UniProt P08581); experiment: Inhibition of c-Met (unknown origin) at 100 nM relative to control; method in brief: as §2
[9] = target: Proto-oncogene tyrosine-protein kinase Src (Homo sapiens) (UniProt P12931); experiment: Inhibition of c-Src (unknown origin) at 100 nM relative to control; method in brief: as §2
[10] = target: Tyrosine-protein kinase JAK1 (Homo sapiens) (UniProt P23458); experiment: Inhibition of JAK1 (unknown origin) at 100 nM relative to control
Method in brief: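 Purified recombinant kinase domains run in ELISA on precoated poly(Glu,Tyr) 4:1 (20 µg/mL) with 10 µM ATP in 50 mM HEPES pH 7.4, 50 mM MgCl2, 0.5 mM MnCl2, 0.2 mM Na3VO4, 1 mM DTT; 1% DMSO control; 60 min at 37 °C. Phosphotyrosine read by PY99 antibody, HRP anti-mouse IgG, OPD/H2O2 at 490 nm; inhibition = [1−A490/A490control]×100%; two separate experiments.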

[11] = target: Hepatocyte growth factor receptor (Homo sapiens) (UniProt P08581); experiment: Inhibition of c-Met (unknown origin) at 10 nM relative to control; method in brief: as §2
[12] = target: Cyclin-dependent kinase 1 (Homo sapiens) (UniProt P06493); experiment: Inhibition of CDK1 (unknown origin) at 10 nM relative to control
[13] = target: Cyclin-dependent kinase 4 (Homo sapiens) (UniProt P11802); experiment: Inhibition of CDK4 (unknown origin) at 10 nM relative to control
[14] = system: T1, Discoidin domain-containing receptor 2 (Homo sapiens), Q16832 [I638F]; experiment: Inhibition of DDR2 I638F mutant phosphorylation in human NCI-H2286 cells after 2 hrs by Western blot analysis; format: cell-based
T1 sequence (whole entry): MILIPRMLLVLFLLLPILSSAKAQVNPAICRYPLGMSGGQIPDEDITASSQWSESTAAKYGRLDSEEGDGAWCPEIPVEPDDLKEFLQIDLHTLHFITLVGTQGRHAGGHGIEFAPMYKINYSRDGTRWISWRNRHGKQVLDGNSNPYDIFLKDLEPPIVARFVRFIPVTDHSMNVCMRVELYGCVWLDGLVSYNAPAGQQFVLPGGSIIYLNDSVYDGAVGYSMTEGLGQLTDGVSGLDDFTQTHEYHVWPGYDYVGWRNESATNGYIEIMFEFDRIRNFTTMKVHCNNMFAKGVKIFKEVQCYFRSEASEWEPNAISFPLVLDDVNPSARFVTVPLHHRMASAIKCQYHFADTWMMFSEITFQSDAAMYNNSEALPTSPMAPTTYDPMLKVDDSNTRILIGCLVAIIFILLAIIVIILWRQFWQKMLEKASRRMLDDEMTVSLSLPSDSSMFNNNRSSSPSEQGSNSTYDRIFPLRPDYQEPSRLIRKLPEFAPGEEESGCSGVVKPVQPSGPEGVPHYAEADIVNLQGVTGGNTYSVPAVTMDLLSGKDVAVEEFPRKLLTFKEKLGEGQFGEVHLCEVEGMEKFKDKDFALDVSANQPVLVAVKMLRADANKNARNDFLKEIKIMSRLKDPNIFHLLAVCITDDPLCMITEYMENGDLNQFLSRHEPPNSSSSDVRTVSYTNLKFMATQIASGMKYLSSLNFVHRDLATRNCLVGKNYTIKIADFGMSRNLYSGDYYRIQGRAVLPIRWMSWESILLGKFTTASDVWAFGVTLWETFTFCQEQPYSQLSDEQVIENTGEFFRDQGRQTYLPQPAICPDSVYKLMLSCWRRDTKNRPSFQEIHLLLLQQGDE
Method in brief: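 NCI-H2286 cells exposed to compound for 2 h at 37 °C and lysed in SDS sample buffer. Lysates run on 10% SDS-PAGE and blotted to nitrocellulose. Membranes probed for phospho- and total DDR2, ERK and Akt, with GAPDH as loading control, and detected by HRP secondary antibody and enhanced chemiluminescence.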

NCI-H2286 [15] = experiment: Antiproliferative activity against human NCI-H2286 cells harboring DDR2 mutation after 72 hrs by CCK8 assay; format: functional, cell-based; settings: NCI-H2286, 72 h
Method in brief: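 Cells seeded at low density in growth medium and compounds added the next day. Incubated 72 h, then proliferation read by sulforhodamine B, MTT or CCK-8. IC50 obtained by four-parameter concentration-response curve fitting.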

NCI-H2286 [16] = experiment: Antitumor activity against human NCI-H2286 cells xenografted in SCID mouse assessed as tumor growth inhibition at 10 mg/kg, po qd for 10 consecutive days relative to control; format: functional; settings: read-out: TGI
Method in brief: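 NCI-H2286 xenograft established by s.c. fragment implantation. At 100-150 mm³ mice were randomized (vehicle n=10, treated n=5) and given compound orally once daily for 10 days. Tumour volume = length×width²/2, measured twice weekly. TGI taken on the final day from change in volume relative to vehicle, with Student's t-test.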

Hepatocyte growth factor receptor (Homo sapiens), sequence (P08581 whole entry): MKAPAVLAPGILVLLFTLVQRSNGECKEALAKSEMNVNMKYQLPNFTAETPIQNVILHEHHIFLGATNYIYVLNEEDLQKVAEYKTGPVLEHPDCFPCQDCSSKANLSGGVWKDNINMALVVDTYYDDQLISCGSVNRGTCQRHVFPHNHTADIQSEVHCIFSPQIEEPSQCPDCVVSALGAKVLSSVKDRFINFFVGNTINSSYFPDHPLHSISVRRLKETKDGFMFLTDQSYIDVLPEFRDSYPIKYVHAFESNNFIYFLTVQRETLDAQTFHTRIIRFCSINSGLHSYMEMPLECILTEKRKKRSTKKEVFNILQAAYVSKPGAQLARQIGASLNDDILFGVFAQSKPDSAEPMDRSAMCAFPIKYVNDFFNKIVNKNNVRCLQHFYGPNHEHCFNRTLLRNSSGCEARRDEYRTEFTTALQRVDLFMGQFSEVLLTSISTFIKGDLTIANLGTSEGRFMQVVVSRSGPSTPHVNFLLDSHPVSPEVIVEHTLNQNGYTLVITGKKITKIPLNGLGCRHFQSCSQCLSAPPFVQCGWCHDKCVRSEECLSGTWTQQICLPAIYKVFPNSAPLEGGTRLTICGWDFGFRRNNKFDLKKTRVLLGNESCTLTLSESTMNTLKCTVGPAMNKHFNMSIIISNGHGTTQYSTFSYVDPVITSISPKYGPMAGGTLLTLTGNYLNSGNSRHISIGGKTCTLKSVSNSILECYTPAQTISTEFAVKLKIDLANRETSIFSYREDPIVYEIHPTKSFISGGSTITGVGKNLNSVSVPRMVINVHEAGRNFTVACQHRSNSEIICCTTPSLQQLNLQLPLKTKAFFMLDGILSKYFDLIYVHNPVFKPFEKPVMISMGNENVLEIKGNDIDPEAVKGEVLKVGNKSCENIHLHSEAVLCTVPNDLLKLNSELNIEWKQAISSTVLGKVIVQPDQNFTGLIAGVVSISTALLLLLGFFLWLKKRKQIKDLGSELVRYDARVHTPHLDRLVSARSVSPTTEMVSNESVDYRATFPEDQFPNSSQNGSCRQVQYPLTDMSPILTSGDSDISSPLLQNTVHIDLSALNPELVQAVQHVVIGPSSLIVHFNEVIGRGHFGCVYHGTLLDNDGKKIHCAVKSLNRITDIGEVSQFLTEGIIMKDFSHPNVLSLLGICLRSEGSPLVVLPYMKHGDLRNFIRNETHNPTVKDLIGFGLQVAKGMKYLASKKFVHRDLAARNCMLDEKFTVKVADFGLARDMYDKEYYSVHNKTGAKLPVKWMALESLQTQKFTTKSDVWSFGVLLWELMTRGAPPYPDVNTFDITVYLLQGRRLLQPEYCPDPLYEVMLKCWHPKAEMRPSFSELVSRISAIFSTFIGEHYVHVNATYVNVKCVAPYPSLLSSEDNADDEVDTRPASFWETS
Cyclin-dependent kinase 1 (Homo sapiens), sequence (P06493 whole entry, looked up): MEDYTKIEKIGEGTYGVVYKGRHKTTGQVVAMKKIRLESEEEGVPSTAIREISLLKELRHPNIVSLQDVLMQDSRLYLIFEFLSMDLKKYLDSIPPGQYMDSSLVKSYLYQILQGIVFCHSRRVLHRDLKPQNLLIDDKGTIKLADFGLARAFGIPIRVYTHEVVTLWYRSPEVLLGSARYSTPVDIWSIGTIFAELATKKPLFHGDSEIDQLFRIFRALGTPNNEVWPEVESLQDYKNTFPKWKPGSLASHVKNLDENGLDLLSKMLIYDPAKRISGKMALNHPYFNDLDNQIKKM
ALK tyrosine kinase receptor (Homo sapiens), sequence (Q9UM73 19-1620 limits assumed): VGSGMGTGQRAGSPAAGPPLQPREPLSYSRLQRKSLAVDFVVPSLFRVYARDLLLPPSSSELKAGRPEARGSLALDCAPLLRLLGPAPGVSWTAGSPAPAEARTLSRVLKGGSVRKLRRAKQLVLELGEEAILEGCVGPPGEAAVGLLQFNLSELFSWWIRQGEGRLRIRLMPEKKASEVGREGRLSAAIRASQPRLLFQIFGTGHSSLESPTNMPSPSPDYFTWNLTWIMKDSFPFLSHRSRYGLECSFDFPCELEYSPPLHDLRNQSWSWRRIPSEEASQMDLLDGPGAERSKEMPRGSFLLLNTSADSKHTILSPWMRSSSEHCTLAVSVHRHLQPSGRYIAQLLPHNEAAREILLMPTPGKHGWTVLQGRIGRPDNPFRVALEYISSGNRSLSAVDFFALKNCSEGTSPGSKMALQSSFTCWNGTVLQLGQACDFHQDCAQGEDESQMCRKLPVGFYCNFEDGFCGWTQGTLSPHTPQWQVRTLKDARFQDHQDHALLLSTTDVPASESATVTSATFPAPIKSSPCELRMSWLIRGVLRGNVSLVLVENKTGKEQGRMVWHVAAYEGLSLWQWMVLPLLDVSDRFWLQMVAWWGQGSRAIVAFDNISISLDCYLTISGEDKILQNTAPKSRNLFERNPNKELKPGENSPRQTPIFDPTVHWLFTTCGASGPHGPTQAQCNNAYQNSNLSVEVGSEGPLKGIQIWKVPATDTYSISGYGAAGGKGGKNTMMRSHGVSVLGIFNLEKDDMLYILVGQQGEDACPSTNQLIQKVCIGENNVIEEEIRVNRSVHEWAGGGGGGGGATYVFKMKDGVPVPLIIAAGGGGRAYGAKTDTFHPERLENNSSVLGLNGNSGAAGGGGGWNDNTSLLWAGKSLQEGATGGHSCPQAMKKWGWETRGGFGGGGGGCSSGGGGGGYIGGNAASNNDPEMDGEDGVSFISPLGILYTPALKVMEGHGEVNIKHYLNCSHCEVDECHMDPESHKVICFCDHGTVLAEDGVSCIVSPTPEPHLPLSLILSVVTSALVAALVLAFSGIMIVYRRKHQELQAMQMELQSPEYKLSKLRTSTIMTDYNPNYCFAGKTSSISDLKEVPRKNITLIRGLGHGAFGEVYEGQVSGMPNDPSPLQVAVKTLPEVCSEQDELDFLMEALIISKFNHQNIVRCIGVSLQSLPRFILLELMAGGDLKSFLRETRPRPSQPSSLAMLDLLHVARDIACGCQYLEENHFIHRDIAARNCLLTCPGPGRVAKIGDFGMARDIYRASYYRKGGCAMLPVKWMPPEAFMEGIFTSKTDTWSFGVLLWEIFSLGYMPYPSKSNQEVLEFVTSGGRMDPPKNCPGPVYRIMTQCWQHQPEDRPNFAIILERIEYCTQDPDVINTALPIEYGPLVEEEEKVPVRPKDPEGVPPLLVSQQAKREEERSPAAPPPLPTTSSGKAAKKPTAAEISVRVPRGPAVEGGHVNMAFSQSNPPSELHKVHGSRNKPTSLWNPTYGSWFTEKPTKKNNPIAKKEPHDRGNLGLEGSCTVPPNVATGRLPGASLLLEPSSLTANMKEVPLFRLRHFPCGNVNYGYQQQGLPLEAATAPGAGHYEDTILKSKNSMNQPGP
Mitogen-activated protein kinase 3 (Homo sapiens), sequence (P27361 whole entry): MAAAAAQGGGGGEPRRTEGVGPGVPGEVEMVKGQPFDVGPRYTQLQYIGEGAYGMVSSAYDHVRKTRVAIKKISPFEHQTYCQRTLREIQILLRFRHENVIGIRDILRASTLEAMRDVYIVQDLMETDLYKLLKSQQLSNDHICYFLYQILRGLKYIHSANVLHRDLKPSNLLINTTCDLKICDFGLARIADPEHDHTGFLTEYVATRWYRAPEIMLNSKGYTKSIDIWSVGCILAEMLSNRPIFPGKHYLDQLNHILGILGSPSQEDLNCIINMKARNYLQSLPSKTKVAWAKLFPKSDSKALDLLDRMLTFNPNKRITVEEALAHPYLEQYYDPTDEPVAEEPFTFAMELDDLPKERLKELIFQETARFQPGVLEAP
Proto-oncogene tyrosine-protein kinase Src (Homo sapiens), sequence (P12931 2-536 limits assumed): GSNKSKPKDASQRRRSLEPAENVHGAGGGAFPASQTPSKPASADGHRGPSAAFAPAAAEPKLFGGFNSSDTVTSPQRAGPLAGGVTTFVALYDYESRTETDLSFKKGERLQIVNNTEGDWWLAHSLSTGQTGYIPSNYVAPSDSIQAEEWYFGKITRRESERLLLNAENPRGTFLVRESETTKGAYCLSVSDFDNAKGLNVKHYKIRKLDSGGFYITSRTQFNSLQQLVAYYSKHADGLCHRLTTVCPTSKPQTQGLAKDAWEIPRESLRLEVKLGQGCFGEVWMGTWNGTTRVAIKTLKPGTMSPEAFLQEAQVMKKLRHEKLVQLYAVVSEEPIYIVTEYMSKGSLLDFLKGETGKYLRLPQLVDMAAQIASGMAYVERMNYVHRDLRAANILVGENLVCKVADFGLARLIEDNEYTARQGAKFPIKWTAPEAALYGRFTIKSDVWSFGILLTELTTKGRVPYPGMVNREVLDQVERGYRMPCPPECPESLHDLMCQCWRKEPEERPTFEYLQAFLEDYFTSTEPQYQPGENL
Cyclin-dependent kinase 4 (Homo sapiens), sequence (P11802 whole entry, the tested form may be a part): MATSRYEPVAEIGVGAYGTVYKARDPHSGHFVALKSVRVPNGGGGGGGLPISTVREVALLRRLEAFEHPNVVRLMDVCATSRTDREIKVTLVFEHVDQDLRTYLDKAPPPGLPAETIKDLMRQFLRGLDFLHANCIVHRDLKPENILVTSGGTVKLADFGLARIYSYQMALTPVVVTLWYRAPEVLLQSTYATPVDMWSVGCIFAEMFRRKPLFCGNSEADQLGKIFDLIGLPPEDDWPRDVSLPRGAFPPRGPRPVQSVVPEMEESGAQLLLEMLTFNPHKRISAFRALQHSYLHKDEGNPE

Cmax [1]: 1120 ng/mL
AUC(0-t) [2]: 7640 ng·h/mL
solubility [3]: 2 µM (≈ 1 µg/mL)
efflux ratio at 2 h, 5 µM [4]: 1.1
inhibition [5]: 47.5%
inhibition [6]: 3.8%
inhibition [7]: 71.7%
inhibition [8]: 0.3%
inhibition [9]: 87.6%
inhibition [10]: 13.1%
inhibition [11]: 0.2%
inhibition [12]: -0.1%
inhibition [13]: 4.4%
inhibition [14]: Dose-dependent effect
IC50 (NCI-H2286 [15]): 93 nM
Compound: Cc1ccc(C(=O)Nc2cccc(C(F)(F)F)c2)cc1-c1ccc2c(-c3cnn(C4CC4)c3)n[nH]c2c1
IC50 (KG-1): 108 nM
inhibition in vivo at 10 mg/kg (NCI-H2286 [16]): 82.8%
